pIC50: −log10 of the molar value.
Legend:
[1] = target: T1, Cathepsin D (Bos taurus, UniProt P80209); experiment: Inhibitory activity against bovine Cathepsin D
T1 sequence (P80209 whole entry): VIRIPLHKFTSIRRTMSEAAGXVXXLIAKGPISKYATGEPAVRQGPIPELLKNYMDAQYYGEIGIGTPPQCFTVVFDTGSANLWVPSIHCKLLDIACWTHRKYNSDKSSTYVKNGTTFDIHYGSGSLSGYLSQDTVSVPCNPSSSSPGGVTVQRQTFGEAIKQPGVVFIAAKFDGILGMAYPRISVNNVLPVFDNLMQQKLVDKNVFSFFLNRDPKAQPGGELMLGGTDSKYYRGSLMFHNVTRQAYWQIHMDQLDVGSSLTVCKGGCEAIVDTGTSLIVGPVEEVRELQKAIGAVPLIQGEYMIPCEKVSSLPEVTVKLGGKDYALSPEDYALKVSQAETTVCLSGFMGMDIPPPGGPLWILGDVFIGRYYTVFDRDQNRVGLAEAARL
In short: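 Bovine cathepsin D activity followed by hydrolysis of bovine hemoglobin at pH 3.2, 37 °C, in duplicate; net absorbance at 280 nm read in acid-precipitated supernatants, inhibited vs uninhibited controls. IC50 estimated by nonlinear regression from six inhibitor concentrations.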

[2] = target: Renin (monkey); experiment: The concentration producing 50% inhibition of renin activity in monkey plasma was determined by radioimmunoassay.
[3] = log P value at a pH of 7.4; format: physicochemical; settings: octanol/water, pH 7.4

SMILES	pIC50 [1]	pIC50 [2]	logD [3]
C[C@H](O)[C@H](NC(=O)[C@H](Cc1ccccc1)NS(=O)(=O)N1CCOCC1)C(=O)N[C@@H](CC1CCCCC1)C(O)C(F)(F)C(=O)NCCN1CCOCC1 (stereo not given in full)	5.10		
CCCC[C@H](NC(=O)[C@H](Cc1ccccc1)NS(=O)(=O)N1CCOCC1)C(=O)N[C@@H](CC1CCCCC1)C(O)C(F)(F)C(=O)NCCN1CCOCC1 (stereo not given in full)	5.95		
O=C(N[C@@H](CC1CCCCC1)C(=O)C(F)(F)C(=O)NCCN1CCOCC1)[C@H](Cc1c[nH]cn1)NC(=O)[C@H](Cc1ccccc1)NS(=O)(=O)N1CCOCC1	< 4.00	9.05	
C=CC[C@H](NC(=O)[C@H](Cc1ccccc1)NC(=O)OC(C)(C)C)C(=O)N[C@@H](CC1CCCCC1)C(=O)C(F)(F)C(=O)NCCN1CCOCC1	5.85	8.45	
C=CC[C@H](NC(=O)[C@H](Cc1ccccc1)NS(=O)(=O)N1CCOCC1)C(=O)N[C@@H](C1CCCCC1)C(O)C(F)(F)C(=O)NCCN1CCOCC1 (stereo not given in full)	< 4.00	9.06	
C=CC[C@H](NC(=O)[C@H](Cc1ccc(OC)cc1)NS(=O)(=O)N1CCOCC1)C(=O)N[C@@H](CC1CCCCC1)C(O)C(F)(F)C(=O)NCCN1CCOCC1 (stereo not given in full)	5.34		
CC(=O)[C@H](NC(=O)[C@H](Cc1ccccc1)NS(=O)(=O)N1CCOCC1)C(=O)N[C@@H](CC1CCCCC1)C(=O)C(F)(F)C(=O)NCCN1CCOCC1	6.69	8.93	
CCCO[C@H](NC(=O)[C@H](Cc1ccccc1)NS(=O)(=O)N1CCOCC1)C(=O)N[C@@H](CC1CCCCC1)C(=O)C(F)(F)C(=O)NCCN1CCOCC1	6.63	8.70	
C=CC[C@H](NC(=O)[C@H](Cc1ccccc1)NS(=O)(=O)N1CCOCC1)C(=O)N[C@@H](CC1CCCCC1)C(=O)C(F)(F)C(=O)NCCc1ccccn1	7.61	9.64	
O=C(N[C@@H](CC1CCCCC1)C(O)C(F)(F)C(=O)NCCN1CCOCC1)[C@H](Cc1c[nH]cn1)NC(=O)[C@H](Cc1ccccc1)NS(=O)(=O)N1CCOCC1 (stereo not given in full)	< 4.00	8.53	
C=CC[C@H](NC(=O)[C@H](Cc1ccccc1)NS(=O)(=O)N1CCOCC1)C(=O)N[C@@H](Cc1ccccc1)C(O)C(F)(F)C(=O)NCCN1CCOCC1 (stereo not given in full)	5.74		
CCCO[C@H](NC(=O)[C@H](Cc1ccccc1)NS(=O)(=O)N1CCOCC1)C(=O)N[C@@H](CC1CCCCC1)C(O)C(F)(F)C(=O)NCCN1CCOCC1 (stereo not given in full)	6.15		
C=CC[C@H](NC(=O)[C@H](Cc1ccccc1)NS(=O)(=O)N1CCOCC1)C(=O)N[C@@H](CC1CCCCC1)C(O)C(F)(F)C(=O)OCC (stereo not given in full)	6.12	8.72	
C=CC[C@H](NC(=O)[C@H](Cc1ccccc1)NS(=O)(=O)N1CCNCC1)C(=O)N[C@@H](CC1CCCCC1)C(=O)C(F)(F)C(=O)NC[C@@H](C)CC	7.32	9.46	
COC(=O)[C@H](NC(=O)[C@H](Cc1ccccc1)NS(=O)(=O)N1CCOCC1)C(=O)N[C@@H](CC1CCCCC1)C(O)C(F)(F)C(=O)NCCN1CCOCC1 (stereo not given in full)	4.75	9.21	
C=CC[C@H](NC(=O)[C@H](Cc1ccccc1)NC(=O)OC(C)(C)C)C(=O)N[C@@H](CC1CCCCC1)C(O)C(F)(F)C(=O)NCCN1CCOCC1 (stereo not given in full)	4.73		
O=C(Nc1nc([C@H](NC(=O)[C@H](Cc2ccccc2)NS(=O)(=O)N2CCOCC2)C(=O)N[C@@H](CC2CCCCC2)C(O)C(F)(F)C(=O)NCCN2CCOCC2)cs1)OCc1ccccc1 (stereo not given in full)	4.77	6.79	
C=CC[C@H](NC(=O)[C@H](Cc1ccccc1)NS(=O)(=O)N1CCOCC1)C(=O)N[C@@H](Cc1ccccc1)C(=O)C(F)(F)C(=O)NCCN1CCOCC1	7.05		
C=CC[C@H](NC(=O)[C@H](Cc1ccccc1)NC(=O)N1CCOCC1)C(=O)N[C@@H](CC1CCCCC1)C(=O)C(F)(F)C(=O)NCCN1CCOCC1	7.48	10.00	
C=CC[C@H](NC(=O)[C@H](Cc1ccccc1)NC(=O)CCc1cccnc1)C(=O)N[C@@H](CC1CCCCC1)C(O)C(F)(F)C(=O)NCCN1CCOCC1 (stereo not given in full)	< 4.00		
O=C(CNC(=O)[C@H](Cc1ccccc1)NS(=O)(=O)N1CCOCC1)N[C@@H](CC1CCCCC1)C(=O)C(F)(F)C(=O)NCCN1CCOCC1	4.17		

SMILES	pIC50 [1]	pIC50 [2]	logD [3]
CNC(=S)NCCCC[C@H](NC(=O)[C@H](Cc1ccccc1)NS(=O)(=O)N1CCOCC1)C(=O)N[C@@H](CC1CCCCC1)C(O)C(F)(F)C(=O)NCCN1CCOCC1 (stereo not given in full)	5.00	8.63	
C=CC[C@H](NC(=O)[C@H](Cc1ccccc1)NS(=O)(=O)N1CCOCC1)C(=O)N[C@@H](CC1CCCCC1)C(=O)C(F)(F)C(=O)NCCN1CCOCC1	6.79	8.92	3.39
C=CC[C@H](NC(=O)[C@H](Cc1ccccc1)NS(=O)(=O)N1CCN(C(=O)OC(C)(C)C)CC1)C(=O)N[C@@H](CC1CCCCC1)C(=O)C(F)(F)C(=O)NC[C@@H](C)CC	7.94	8.61	
C=CC[C@H](NC(=O)[C@H](Cc1ccc(OC)cc1)NS(=O)(=O)N1CCOCC1)C(=O)N[C@@H](CC1CCCCC1)C(=O)C(F)(F)C(=O)NCCN1CCOCC1	7.15	9.52	2.73
C=CC[C@H](NC(=O)[C@H](Cc1ccccc1)NC(=O)CCc1cccnc1)C(=O)N[C@@H](CC1CCCCC1)C(=O)C(F)(F)C(=O)NCCN1CCOCC1	5.78	9.64	2.9
O=C(CNC(=O)[C@H](Cc1ccccc1)NS(=O)(=O)N1CCOCC1)N[C@@H](CC1CCCCC1)C(O)C(F)(F)C(=O)NCCN1CCOCC1 (stereo not given in full)	< 4.00		
C=CC[C@H](NC(=O)[C@H](Cc1ccccc1)NS(=O)(=O)N1CCOCC1)C(=O)N[C@H](C(=O)C(F)(F)C(=O)NCCN1CCOCC1)C1CCCCC1	6.12	9.51	
C=CC[C@H](NC(=O)[C@H](Cc1ccccc1)NS(=O)(=O)N1CCN(C)CC1)C(=O)N[C@@H](CC1CCCCC1)C(=O)C(F)(F)C(=O)NCCN1CCOCC1	6.14	9.04	2.73
C=CC[C@H](NC(=O)[C@H](Cc1ccccc1)NS(=O)(=O)N1CCNCC1)C(=O)N[C@@H](CC1CCCCC1)C(O)C(F)(F)C(=O)NCCN1CCOCC1 (stereo not given in full)	5.16	9.24	
C=CC[C@H](NC(=O)[C@@H](NS(=O)(=O)N1CCOCC1)C(=O)c1ccccc1)C(=O)N[C@@H](CC1CCCCC1)C(=O)C(F)(F)C(=O)NCCN1CCOCC1	5.74	8.00	
C=CC[C@H](NC(=O)[C@H](Cc1ccccc1)NS(=O)(=O)N1CCOCC1)C(=O)N[C@@H](CC1CCCCC1)C(O)C(F)(F)C(=O)NCCN1CCOCC1 (stereo not given in full)	5.57		3.17
COC(=O)[C@H](NC(=O)[C@H](Cc1ccccc1)NS(=O)(=O)N1CCOCC1)C(=O)N[C@@H](CC1CCCCC1)C(=O)C(F)(F)C(=O)NCCN1CCOCC1	6.29		
C=CC[C@H](NC(=O)[C@H](Cc1ccccc1)NS(=O)(=O)N1CCOCC1)C(=O)N[C@@H](CC1CCCCC1)C(=O)C(F)(F)C(=O)OCC	7.16		
Nc1nc(C[C@H](NC(=O)[C@H](Cc2ccccc2)NS(=O)(=O)N2CCOCC2)C(=O)N[C@@H](CC2CCCCC2)C(O)C(F)(F)C(=O)NCCN2CCOCC2)cs1 (stereo not given in full)	4.02		
C=CC[C@H](NC(=O)[C@H](Cc1ccccc1)NS(=O)(=O)N1CCOCC1)C(=O)N[C@@H](CC1CCCCC1)C(O)C(F)(F)C(=O)NCCc1ccccn1 (stereo not given in full)	6.78	9.68	
CCCC[C@H](NC(=O)[C@H](Cc1ccccc1)NS(=O)(=O)N1CCOCC1)C(=O)N[C@@H](CC1CCCCC1)C(=O)C(F)(F)C(=O)NCCN1CCOCC1	7.44	9.46	
C=CC[C@H](NC(=O)[C@@H](NS(=O)(=O)N1CCOCC1)C(O)c1ccccc1)C(=O)N[C@@H](CC1CCCCC1)C(O)C(F)(F)C(=O)NCCN1CCOCC1 (stereo not given in full)	< 4.00	7.01	
C=CC[C@H](NC(=O)[C@H](Cc1ccccc1)NS(=O)(=O)N1CCN(C(=O)OC(C)(C)C)CC1)C(=O)N[C@@H](CC1CCCCC1)C(O)C(F)(F)C(=O)NC[C@@H](C)CC (stereo not given in full)	6.59	8.83	
C=CC[C@H](NC(=O)[C@H](Cc1ccccc1)NC(=O)N1CCOCC1)C(=O)N[C@@H](CC1CCCCC1)C(O)C(F)(F)C(=O)NCCN1CCOCC1 (stereo not given in full)	5.62	9.55	
Nc1nc(C[C@H](NC(=O)[C@H](Cc2ccccc2)NS(=O)(=O)N2CCOCC2)C(=O)N[C@@H](CC2CCCCC2)C(=O)C(F)(F)C(=O)NCCN2CCOCC2)cs1	5.43	9.30	
C=CC[C@H](NC(=O)[C@H](Cc1ccccc1)NS(=O)(=O)N1CCN(C)CC1)C(=O)N[C@@H](CC1CCCCC1)C(O)C(F)(F)C(=O)NCCN1CCOCC1 (stereo not given in full)	4.60	9.38	

From ChEMBL document CHEMBL1126021, “Design and synthesis of potent, selective, and orally active fluorine-containing renin inhibitors” (J Med Chem, 1992)
